Measurements taken from PubChem BioAssay AID522 (The Scripps Research Institute Molecular Screening Center, 2006).
The whole screen tested about 65,000 compounds, of which about 1,200 (1.8%) were called active.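 The calls were made as follows: active = activation above the mean activation of all tested compounds plus 3 SD (cut at about 50% in these data); inactive = the rest.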 The entries come from a sample that favours actives as a whole.

The compounds below were run against Steroidogenic factor 1 (Homo sapiens) (UniProt Q13285) (assay: SF-1 ligand-binding domain transactivation enhancers – cell-based, CHO-K1, Gal4-SF-1 LBD, luciferase luminescence, primary screen (AID 522)). Details: CHO-K1 Gal4-SF-1 LBD luciferase reporter; at 10 µM; stronger effect = higher value; % increase over DMSO SF-1-specific signal.
Chain of Steroidogenic factor 1 (Homo sapiens) (Q13285 whole entry, looked up, the tested form may be a part): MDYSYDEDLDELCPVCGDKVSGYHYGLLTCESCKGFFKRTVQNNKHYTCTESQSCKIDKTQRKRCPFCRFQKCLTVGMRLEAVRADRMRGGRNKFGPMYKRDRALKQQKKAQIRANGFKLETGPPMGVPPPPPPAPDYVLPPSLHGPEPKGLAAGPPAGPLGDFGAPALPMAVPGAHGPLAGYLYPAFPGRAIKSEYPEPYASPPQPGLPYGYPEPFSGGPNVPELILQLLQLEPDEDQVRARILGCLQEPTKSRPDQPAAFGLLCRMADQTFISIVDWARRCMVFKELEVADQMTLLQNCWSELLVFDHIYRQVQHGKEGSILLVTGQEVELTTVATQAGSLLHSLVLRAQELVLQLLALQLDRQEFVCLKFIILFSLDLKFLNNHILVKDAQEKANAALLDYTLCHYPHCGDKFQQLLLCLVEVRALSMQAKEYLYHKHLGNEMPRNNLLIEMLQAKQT
Outline: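 Test system: transient Gal4-SF-1 LBD reporter, CHO-K1; Amount: 4,000 CHO-K1 cells per well; Doses: 10 µM only; Timing: compound exposure 20 h at 37 °C; Signal: luciferase light emission; Read-out basis: percent activation relative to DMSO median and mock-transfected background; Control set: DMSO negative control and −SF1 background wells; Replicates: one test per compound.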

Q: How did the activation turn out when `COC(=O)c1cc(Cl)c(NC(=O)c2ccco2)cc1OC` was run?
A: The activation was -3% (inactive).

Q: For `CCOc1ccccc1Nc1nnc(SCC(=O)Nc2cc(C)on2)s1`, which activation is on record?
A: Its activation is -12.5% (inactive).

Q: `COC(=O)c1ccc(NCC(=O)c2ccccc2)cc1` was tested. Which activation did it give?
A: The activation was 68.7% (active).

Q: Which activation does the source give for `CS(=O)(=O)N1CCN(C(=O)Cc2ccccc2)CC1` here?
A: The activation was 3.5% (inactive).

Q: How did the activation turn out when `COc1ccccc1NC(=O)CSc1nnc(-c2ccoc2C)n1CCc1ccccc1` was run?
A: The activation was -3.3% (inactive).

Q: Which activation does the source give for `CCc1ccccc1NC(=O)c1cccs1` here?
A: Its activation is -5.6% (inactive).

Q: Which activation does the source give for `c1ccc(CSc2nnc(-c3ccco3)n2Cc2ccccc2)cc1` here?
A: Its activation is 76% (active).

Q: `CC(=O)Oc1ccc(C)cc1N1C(=O)c2ccc(C(=O)O)cc2C1=O` was tested. Which activation did it give?
A: The activation was -0.3% (inactive).

Q: Which activation does the source give for `CCOC(=O)CSc1nnc(CNc2nc(-c3ccccc3)cs2)n1C` here?
A: Its activation is 11.1% (inactive).

Q: Which activation does the source give for `O=C(Nc1ccc(Cl)cn1)Nc1cccs1` here?
A: Its activation is 47.6% (inactive).

Q: How did the activation turn out when `O=C(Nc1ccc(-c2nnc(-c3ccccc3)o2)cc1)C1CCCO1` (stereo not drawn) was run?
A: Its activation is 65.9% (active).

Q: Which activation does the source give for `O=S(=O)(c1cccc(-c2nnc(SC(F)F)n2-c2ccccc2)c1)N1CCCCC1` here?
A: Its activation is 4.3% (inactive).

Q: With `COc1ccc(N2C(=O)c3cccc4cccc(c34)C2=O)nn1` as the compound, how does the activation read?
A: Its activation is 0.5% (inactive).

Q: `O=C(Oc1cccnc1)c1cc2ccccc2oc1=O` was tested. Which activation did it give?
A: Its activation is -8.6% (inactive).

Q: How did the activation turn out when `Cc1cc2nc(-c3ccc(NC(=O)c4cccnc4)cc3)oc2cc1C` was run?
A: The activation was 54.8% (active).

Q: Which activation does the source give for `Cc1ccc(OCC(=O)Nc2ccc(-c3nnc(-c4ccco4)o3)cc2)cc1` here?
A: The activation was 65.5% (active).

Q: How did the activation turn out when `COc1ccc(-c2cn3ccsc3n2)cc1` was run?
A: The activation was 53.3% (active).

Q: `COc1ccc(S(=O)(=O)N2CCN(C(=O)c3cccs3)CC2)cc1OC` was tested. Which activation did it give?
A: Its activation is -5.5% (inactive).

Q: `CCCCOC(=O)c1[nH]c(C)c(C(=O)OC)c1C` was tested. Which activation did it give?
A: Its activation is 77.7% (active).

Q: Which activation does the source give for `O=C(Nc1nnc(CCc2ccccc2)s1)C1CCCO1` (stereo not drawn) here?
A: Its activation is 21.6% (inactive).

Q: `CC(=O)Cc1nsc(NC(=O)c2csc3c2CCCC3)n1` was tested. Which activation did it give?
A: Its activation is 18% (inactive).

Q: With `O=C(Nc1ccc(Cl)cc1)c1ccsn1` as the compound, how does the activation read?
A: Its activation is 73.5% (active).

Q: How did the activation turn out when `CCOC(=O)c1nnn(CC(=O)Nc2cccc(F)c2)c1C(=O)OCC` was run?
A: The activation was 2.1% (inactive).

Q: With `COc1ccc2nc(NC(=O)c3ccc(Br)s3)sc2c1` as the compound, how does the activation read?
A: The activation was 72.8% (active).

Q: How did the activation turn out when `CN(C)Cc1c(C#N)c2ccccc2n1C` was run?
A: The activation was -11.9% (inactive).

Q: For `CCOC(=O)c1sc(=S)n2c1[nH]c(=O)c1ccc(C(=O)OC)cc12`, which activation is on record?
A: The activation was -7.4% (inactive).

Q: `CC(=O)Nc1ccn(Cc2c(F)cccc2Cl)n1` was tested. Which activation did it give?
A: The activation was 42.1% (inactive).

Q: `CCCC(=O)N=c1sc2cccc(F)c2n1C` was tested. Which activation did it give?
A: Its activation is 17.9% (inactive).

Q: For `Cc1ccc(N2C(=O)c3ccccc3C2(O)c2ncc[nH]2)cc1` (stereo not drawn), which activation is on record?
A: Its activation is 6.2% (inactive).

Q: How did the activation turn out when `CCOC(=O)N1CCN(C(=O)C2CC(c3ccc(F)cc3)=NO2)CC1` (stereo not drawn) was run?
A: The activation was -7.2% (inactive).

Q: For `Cc1nc2ccc(C(=O)N3CCSCC3)cc2s1`, which activation is on record?
A: Its activation is 0.4% (inactive).

Q: Which activation does the source give for `CCOc1ccccc1NC(=O)Nc1cc(OC)ccc1OC` here?
A: Its activation is -10% (inactive).

Q: `CCOC(=O)C1CCCCN1Cc1ccc(OC)c(OC)c1OC` (stereo not drawn) was tested. Which activation did it give?
A: Its activation is -21.3% (inactive).

Q: Which activation does the source give for `Cc1ccc(F)cc1NC(=O)Cc1nn(C)c(=O)c2ccccc12` here?
A: Its activation is -42.9% (inactive).

Q: `COc1ccc(OC)c(N=Cc2c(O)[nH]c3ccccc23)c1` was tested. Which activation did it give?
A: Its activation is 0.1% (inactive).

Q: For `COc1cccc(-n2cc3c(c2-c2ccccc2)c(=O)n(C)c(=O)n3C)c1`, which activation is on record?
A: Its activation is -21.1% (inactive).

Q: With `COc1ccccc1Nc1ncc(C(C)=O)c(C)n1` as the compound, how does the activation read?
A: Its activation is 34% (inactive).

Q: Which activation does the source give for `COc1ccc(N2CCN(C(=O)CSc3nnc4ncccn34)CC2)cc1` here?
A: Its activation is -2.5% (inactive).

Q: `N#C/C(=C1\CCCN1)c1nc(-c2ccccc2)cs1` was tested. Which activation did it give?
A: The activation was 30% (inactive).

Q: How did the activation turn out when `Cc1cccc(NC(=O)c2ccccc2NC(=O)C(C)(C)C)n1` was run?
A: Its activation is -22.9% (inactive).

Q: `COc1ccc2c(c1)CCc1c(C(=O)Nc3c(C)n(C)n(-c4ccccc4)c3=O)noc1-2` was tested. Which activation did it give?
A: The activation was -6% (inactive).

Q: For `CC(C)C[C@H](NC(=O)Nc1cccc(C(F)(F)F)c1)C(=O)O`, which activation is on record?
A: The activation was -1.1% (inactive).

Q: Which activation does the source give for `COc1ccc(CCN(C)C(=O)C2CCCN(Cc3ccc(OC)c(OC)c3)C2)cc1OC` (stereo not drawn) here?
A: Its activation is 5.8% (inactive).

Q: `COCCOC(=O)C1=C(C)Nc2nc(C)nn2C1c1ccccc1` (stereo not drawn) was tested. Which activation did it give?
A: The activation was 4.8% (inactive).

Q: `O=C(c1cc(-c2ccc(O)cc2)on1)N1CCCc2ccccc21` was tested. Which activation did it give?
A: Its activation is 47.5% (inactive).

Q: For `O=C(Cc1nn[nH]n1)NCCC1=CCCCC1`, which activation is on record?
A: Its activation is 3.7% (inactive).

Q: How did the activation turn out when `CCOc1cccc(C(=O)Nc2cccnc2)c1` was run?
A: The activation was 6.8% (inactive).

Q: For `CCc1nc(N2CCN(c3nc(C)cc(C)n3)CC2)c2oc3ccccc3c2n1`, which activation is on record?
A: The activation was 12% (inactive).
